Source: ChEMBL document CHEMBL3112444, “Synthesis and anticancer activity of focused compound libraries from the natural product lead, oroidin” (2014)

Tests used:
[1] = Cytotoxicity against human U87 cells assessed as growth inhibition after 72 hrs by MTT assay; type: functional, U-87MG ATCC; conditions: U-87 MG
Outline: (§1)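 Cells in logarithmic growth kept in DMEM with 10% FBS, 10 mM sodium bicarbonate, penicillin 100 IU/mL, glutamine 4 mM, at 37 °C under 5% CO2. Plated in duplicate at 2500–4000 cells/well. Compound (30 mM DMSO stock) added 24 h after plating. MTT read at 540 nm after 72 h exposure.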

[2] = Cytotoxicity against mouse SMA cells assessed as growth inhibition after 72 hrs by MTT assay; type: functional; outline: as §1
[3] = Cytotoxicity against human SJ-G2 cells assessed as growth inhibition after 72 hrs by MTT assay; type: functional; conditions: SJ-G2, 72 h; outline: as §1
[4] = Cytotoxicity against human MIA cells assessed as growth inhibition after 72 hrs by MTT assay; type: functional; outline: as §1
[5] = Cytotoxicity against human BE(2)-C cells assessed as growth inhibition after 72 hrs by MTT assay; type: functional; outline: as §1
DU-145 [6] = test: Cytotoxicity against human DU145 cells assessed as growth inhibition after 72 hrs by MTT assay; type: functional; conditions: DU-145, 72 h; outline: as §1
[7] = Cytotoxicity against human H460 cells assessed as growth inhibition after 72 hrs by MTT assay; type: functional; conditions: NCI-H460, 72 h; outline: as §1
A-431 [8] = test: Cytotoxicity against human A431 cells assessed as growth inhibition after 72 hrs by MTT assay; type: functional; conditions: A-431, 72 h; outline: as §1
A2780 [9] = test: Cytotoxicity against human A2780 cells assessed as growth inhibition after 72 hrs by MTT assay; type: functional; conditions: A2780, 72 h; outline: as §1
MCF7 [10] = test: Cytotoxicity against human MCF7 cells assessed as growth inhibition after 72 hrs by MTT assay; type: functional; conditions: MCF7, 72 h; outline: as §1
SW480 [11] = test: Cytotoxicity against human SW480 cells assessed as growth inhibition after 72 hrs by MTT assay; type: functional; conditions: SW480, 72 h; outline: as §1
HT-29 [12] = test: Cytotoxicity against human HT-29 cells assessed as growth inhibition after 72 hrs by MTT assay; type: functional; conditions: HT-29, 72 h; outline: as §1
[13] = Cytotoxicity against human U87 cells assessed as growth inhibition at 25 uM after 72 hrs by MTT assay relative to control; type: functional, U-87MG ATCC; conditions: U-87 MG, read-out: GI; outline: as §1
[14] = Cytotoxicity against mouse SMA cells assessed as growth inhibition at 25 uM after 72 hrs by MTT assay relative to control; type: functional; conditions: read-out: GI; outline: as §1
[15] = Cytotoxicity against human MIA cells assessed as growth inhibition at 25 uM after 72 hrs by MTT assay relative to control; type: functional; conditions: read-out: GI; outline: as §1
[16] = Cytotoxicity against human SJ-G2 cells assessed as growth inhibition at 25 uM after 72 hrs by MTT assay relative to control; type: functional; conditions: SJ-G2, 72 h, read-out: GI; outline: as §1
[17] = Cytotoxicity against human BE(2)-C cells assessed as growth inhibition at 25 uM after 72 hrs by MTT assay relative to control; type: functional; conditions: read-out: GI; outline: as §1
DU-145 [18] = test: Cytotoxicity against human DU145 cells assessed as growth inhibition at 25 uM after 72 hrs by MTT assay relative to control; type: functional; conditions: DU-145, 72 h, read-out: GI; outline: as §1
A-431 [19] = test: Cytotoxicity against human A431 cells assessed as growth inhibition at 25 uM after 72 hrs by MTT assay relative to control; type: functional; conditions: A-431, 72 h, read-out: GI; outline: as §1
[20] = Cytotoxicity against human H460 cells assessed as growth inhibition at 25 uM after 72 hrs by MTT assay relative to control; type: functional; conditions: NCI-H460, 72 h, read-out: GI; outline: as §1
A2780 [21] = test: Cytotoxicity against human A2780 cells assessed as growth inhibition at 25 uM after 72 hrs by MTT assay relative to control; type: functional; conditions: A2780, 72 h, read-out: GI; outline: as §1
MCF7 [22] = test: Cytotoxicity against human MCF7 cells assessed as growth inhibition at 25 uM after 72 hrs by MTT assay relative to control; type: functional; conditions: MCF7, 72 h, read-out: GI; outline: as §1
SW480 [23] = test: Cytotoxicity against human SW480 cells assessed as growth inhibition at 25 uM after 72 hrs by MTT assay relative to control; type: functional; conditions: SW480, 72 h, read-out: GI; outline: as §1
HT-29 [24] = test: Cytotoxicity against human HT-29 cells assessed as growth inhibition at 25 uM after 72 hrs by MTT assay relative to control; type: functional; conditions: HT-29, 72 h, read-out: GI; outline: as §1

SMILES | GI50 [1] | GI50 [2] | GI50 [3] | GI50 [4] | GI50 [5] | GI50 (DU-145 [6]) | GI50 [7] | GI50 (A-431 [8]) | inhibition of growth at 25 µM [13] | inhibition of growth at 25 µM [14] | inhibition of growth at 25 µM [15] | inhibition of growth at 25 µM [16] | inhibition of growth at 25 µM [17] | inhibition of growth at 25 µM (DU-145 [18]) | inhibition of growth at 25 µM (A-431 [19]) | inhibition of growth at 25 µM [20] | inhibition of growth at 25 µM (A2780 [21]) | inhibition of growth at 25 µM (MCF7 [22]) | inhibition of growth at 25 µM (SW480 [23]) | inhibition of growth at 25 µM (HT-29 [24]) | further results
O=C(NCc1ccc(Cl)cc1)c1cc(Br)c(Br)[nH]1 | 34 µM | 16 µM | 28 µM | 22 µM | 32 µM | 27 µM | 28 µM | 24 µM | 30% | 79% | 63% | 42% | 24% | 40% | 37% | 57% | 86% | > 100% | 11% | 95% | GI50 (A2780 [9]): 13 µM; GI50 (MCF7 [10]): 14 µM; GI50 (SW480 [11]): 36 µM; GI50 (HT-29 [12]): 13 µM
O=C(NCc1ccc(Cl)c(Cl)c1)c1cc(Br)c(Br)[nH]1 | 27 µM | 17 µM | 18 µM | 17 µM | 24 µM | 20 µM | 19 µM | 20 µM | 55% | 84% | 77% | 70% | 44% | 66% | 57% | 66% | 90% | > 100% | 22% | 77% | GI50 (A2780 [9]): 15 µM; GI50 (MCF7 [10]): 12 µM; GI50 (SW480 [11]): 33 µM; GI50 (HT-29 [12]): 17 µM
O=C(NCC(c1ccccc1)c1ccccc1)c1cc(Br)c(Br)[nH]1 | 36 µM | 11 µM | 27 µM | 18 µM | 16 µM | 21 µM | 18 µM | 19 µM | 48% | 80% | 69% | 56% | > 100% | 56% | 56% | 67% | 94% | > 100% | 33% | 82% | GI50 (A2780 [9]): 13 µM; GI50 (MCF7 [10]): 10 µM; GI50 (SW480 [11]): 34 µM; GI50 (HT-29 [12]): 16 µM
O=C(NCc1ccc(-c2ccccc2)cc1)c1ccc[nH]1 | 11 µM | 21 µM | > 50 µM | 6.5 µM | 11 µM | 6.5 µM | > 50 µM | 5.8 µM | 77% | 53% | 74% | 33% | 72% | 87% | 81% | 59% | 58% | 79% | 93% | 78% | GI50 (A2780 [9]): 11 µM; GI50 (MCF7 [10]): 5.7 µM; GI50 (SW480 [11]): 4.3 µM; GI50 (HT-29 [12]): 4.3 µM
O=C(NCc1ccccc1)c1cc(Br)c(Br)[nH]1 | > 50 µM | 25 µM | 11 µM | > 50 µM | 4.8 µM | 33 µM | 35 µM | 22 µM | 31% | 61% | 33% | 95% | > 100% | 52% | 56% | 43% | 84% | > 100% | 33% | > 100% | GI50 (A2780 [9]): 14 µM; GI50 (MCF7 [10]): 11 µM; GI50 (SW480 [11]): > 50 µM; GI50 (HT-29 [12]): 4.6 µM
O=C(NCc1ccc(-c2ccccc2)cc1)c1cc(Br)c(Br)[nH]1 | > 50 µM | 17 µM | > 50 µM | 3.4 µM | 4.2 µM | 2.6 µM | 21 µM | 3.7 µM | 58% | 59% | 82% | 17% | 57% | 64% | 90% | 61% | 66% | 70% | 97% | 78% | GI50 (A2780 [9]): 6.4 µM; GI50 (MCF7 [10]): 3.1 µM; GI50 (SW480 [11]): 2.4 µM; GI50 (HT-29 [12]): 3.4 µM
COc1ccc(CNC(=O)c2cc(Br)c(Br)[nH]2)cc1 | – | – | – | – | – | – | – | – | < 0% | 23% | 14% | 4% | < 0% | < 0% | 12% | 13% | 48% | 30% | < 0% | 14% | –
O=C(NCCc1ccccc1)c1cc(Br)c(Br)[nH]1 | – | – | – | – | – | – | – | – | < 0% | 53% | 19% | 22% | 62% | < 0% | 7% | 19% | 58% | 70% | 1% | 46% | –
Nc1ncc(/C=C/CNC(=O)c2cc(Br)c(Br)[nH]2)[nH]1 [OROIDIN] | > 50 µM | > 50 µM | > 50 µM | > 50 µM | > 50 µM | > 50 µM | > 50 µM | > 50 µM | 3% | 15% | 21% | < 0% | 6% | 23% | 6% | 7% | 51% | 27% | 8% | 31% | GI50 (A2780 [9]): 24 µM; GI50 (MCF7 [10]): 42 µM; GI50 (SW480 [11]): > 50 µM; GI50 (HT-29 [12]): > 50 µM
CCc1ccc(CCNC(=O)c2ccc[nH]2)cc1 | – | – | – | – | – | – | – | – | 0% | 8% | 12% | < 0% | < 0% | 1% | 0% | 3% | < 0% | 19% | < 0% | 22% | –
COc1ccc(CNC(=O)c2ccc[nH]2)cc1 | – | – | – | – | – | – | – | – | < 0% | < 0% | 6% | < 0% | < 0% | 8% | < 0% | 2% | 6% | 5% | 10% | 3% | –
